Most compounds without a hit are left out; they make up all but 3.6% or so of the library.
PfHsp90 set2 = growth inhibition of yeast expressing Plasmodium Hsp90; AID 504621; S. cerevisiae expressing PfHsp90, BacTiter-Glo ATP, 48 h; yeast lacking PDR1 and PDR3 efflux regulators; inhibition, % at 9.4 µM; hit rate 0.32% among 310,000;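 active = every replicate shows inhibition above about 80%, whatever the replicate mean, limit read from the data; inconclusive = mean inhibition reaches the set limit but some replicate falls short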;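 also: 0% = DMSO neutral controls and 100% = 20 µM radicicol positive controls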
Beta cell apopt = blocks beta cell apoptosis. INS-1E cytokine-induced death, ATP luminescence, 48 h; percent of positive-control rescue, neutral wells zero. hit rate 0.8% among 300,000. protection from apoptosis, % (test concentration not listed);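 active = Every replicate reaches about 75%, or at least half do and their mean reaches it too, limit read from the data; inconclusive = At least half of replicates reach the limit but their mean does not; inactive = Under half of replicates reach the limit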;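 also: 0% = cytokine-treated negative control wells and 100% = positive control rescue; higher means more ATP so stronger rescue from cytokine killing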
T cruzi inh = blocks replication of Trypanosoma cruzi. T. cruzi beta-gal in NIH3T3, luminescence, 90 h. inhibition, % (test concentration not listed). hit rate 1.4% among 300,000. AID 1885;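 active = mean inhibition across valid replicates above about 55%, limit read from the data; inconclusive = mean below that limit but half or more replicates reach it; inactive = mean below it, under half of replicates reach it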;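 also: signal also drops with host cell toxicity which is not excluded here; 0% = plate median of DMSO wells and 100% = zero luminescence signal; higher percent means less beta-gal luminescence so fewer parasites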
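assay system = mouse NIH/3T3 fibroblasts infected with β-gal-expressing T. cruzi Tulahuen C4 | input = 5,000 NIH/3T3 host cells per well | buffer or medium = DMEM plus 2% FBS | timing = 3 h host attachment, then at least 90 h co-culture | measured by = GalScreen luminescence, 60 min | evaluation = luminescence reflecting intracellular parasite burden, expressed as percent inhibition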
CSC inhib = blocks cancer stem cells | cancer stem cell-like cells viability, luminescence | inhibition, % at 7.5 µM | hit rate 1.1% among 300,000; in the data active = inhibition above about 75%; inconclusive = no clear call, values can overlap the other calls; tested in HMLE shEcad cells
HIF activator = HIF pathway transcriptional activation; U2OS HRE-luciferase reporter, luminescence; normalized: DMSO 0%, desferrioxamine 100%; activation, % at 7.5 µM (by protocol); hit rate 0.32% among 300,000; AID 1910;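 active = mean activation of at least 10% of the iron chelator positive control signal, with at least half of replicates also reaching 10%; inconclusive = mean and replicate majority disagree about reaching 10%; inactive = mean and most replicates under 10%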
SKKanGAS inh = blocks kanamycin growth of S. pyogenes SKKanGAS strain; BacTiter-Glo, 6 h; inhibition, % at 7.5 µM; hit rate 1.3% among 300,000; AID 1662;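 active = mean replicate score, as percent of positive control median, at least 50; inconclusive = mean below 50 but one replicate at or above 50; inactive = mean and every replicate below 50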;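 also: strain carries kanamycin resistance gene driven by streptokinase promoter and grows in 40 µg/ml kanamycin; loss of luminescence reflects streptokinase promoter inhibition or plain growth inhibition; 0% = median of DMSO wells and 100% = positive control at its reference dose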
* marks the source's active call; other numbers are inactive results; ? = inconclusive; nt = no result shown.

SMILES | PfHsp90 set2 | Beta cell apopt | T cruzi inh | CSC inhib | HIF activator | SKKanGAS inh
Cc1ccc(-n2nc3c(=O)n(CCCC(=O)NCc4ccco4)nc(C)c3c2C)cc1 | 22 | 4 | -21 | 5 | 1 | 4
O=C(NCc1ccccc1)C1=C[C@@H](c2csc3ccccc23)C[C@@H](OCc2ccc(CO)cc2)O1 | 2 | 123* | 39 | 22 | -2 | 22
O=C(Nc1ccc(-c2cccc(F)c2)cc1)C1CCCN(Cc2ccccn2)C1 (centres undefined) | 25 | -7 | 9 | 5 | 0 | 52*
O=C(c1cccc(S(=O)(=O)N2CCc3ccccc3C2)c1)N1CCN(c2ccc(O)cc2)CC1 | 0 | -5 | 20 | 156* | -1 | 7
CCc1ccc(OCC(=O)Nc2ccncc2)c(Br)c1 | 1 | -3 | -38 | 49 | 13* | -10
COc1ccc(CNS(=O)(=O)c2ccc(-c3ccc(=O)[nH]n3)s2)cc1OC | 15 | 0 | 2 | 0 | 0 | 0
Cc1cc(C)nc(Sc2ncnc(N)c2[N+](=O)[O-])n1 | 3 | -32 | 21 | 2 | 11* | 2
COc1ccc(C(=O)CSc2nc3ccc([N+](=O)[O-])cc3[nH]2)cc1 | 12 | 7 | -17 | 14 | 0 | -10
Oc1ccc2ccccc2c1N=Nc1ccccc1F | -11 | 0 | -3 | 39 | 1 | 19
Cc1nn(-c2nc3ccccc3[nH]2)c(N)c1-c1ccccc1 | 4 | nt | 17 | 31 | 3 | 87*
O=C1CCCC(=O)N1c1ccc(O)cc1 | 8 | -3 | -6 | -8 | 0 | -1
O=C(NCCOc1ccc(F)cc1)c1ccccc1SCc1ccccc1 | 2 | 6 | 23 | 3 | 0 | 0
Nc1ncnc2c1ncn2[C@@H]1O[C@H](CNCc2ccc(-n3cccn3)cc2)[C@@H](O)[C@H]1O | -19 | -6 | nt | 11 | nt | nt
O=C(CSc1nnc(COc2ccc(Cl)cc2)o1)N1c2ccccc2CCc2ccccc21 | -8 | -3 | 66* | 19 | 0 | 9
Oc1cccc2ccc(Nc3ccccn3)nc12 | nt | 106* | 62* | 104* | -8 | 39
COCCNC(=O)CCc1nnc(Cc2ccc(-c3ccccc3)cc2)o1 | -12 | -8 | -6 | -10 | 0 | 0
COC(=O)c1ccc2nc3c(cc2c1)[C@@H]1CCN2C(=O)CCC[C@H](C3)[C@H]12 | 21 | nt | nt | nt | nt | nt
Cc1c(/C=C(\C#N)c2nn(-c3ccccc3)c(N)c2C#N)c2ccccc2n1Cc1ccc(F)cc1 | -4 | -1 | 16 | -6 | 0 | 1
C[C@]12CC[C@@H]3c4ccc(O)cc4CC[C@H]3[C@@H]1CCC2=O | -5 | -3 | -3 | -4 | 0 | -2
N#C/C(=C\c1ccc(O)cc1)C(=O)NCc1ccccc1 | -2 | -7 | -2 | 7 | 0 | 3
CC(=O)OC[C@]12CC[C@H]3[C@@](C)(CC[C@H]4C(C)(C)CCC[C@]34C)[C@@H]1C[C@H](C1=CC(=O)O[C@H]1OC(C)=O)O2 | nt | 10 | nt | 107* | nt | nt
O=C(Nc1nnc(-c2cccs2)o1)c1cccc(C(F)(F)F)c1 | -107 | nt | 48 | 39 | 0 | 92*
C(#Cc1ccccc1)C[N+]1(CC#Cc2ccccc2)CCCCC1 | 20 | nt | 66* | 2 | 0 | -12
Oc1nc(Nc2cccc(Cl)c2)sc1/C=C1\C=Nc2ccccc21 | -25 | -3 | -5 | 109* | 0 | 113*
O=C(Nc1nnc(SCc2ccccc2Cl)s1)C1COc2ccccc2O1 (centres undefined) | -20 | 1 | 16 | 19 | 0 | 69*
C[C@@H]1CC[C@]2(C(=O)O[C@@H]3O[C@H](CO)[C@@H](O)[C@H](O)[C@H]3O)CC[C@]3(C)C(=CCC4[C@@]5(C)CC[C@H](O[C@@H]6OC[C@H](O)[C@H](O[C@@H]7O[C@H](CO)[C@@H](O)[C@H](O)[C@H]7O)[C@H]6O)C(C)(C)C5CC[C@]43C)C2[C@]1(C)O (some centres undefined) | -2 | -6 | nt | -17 | nt | nt
CC1(C)CCC[C@]2(C)C(CS(=O)c3ccccc3)=C(C=O)CC[C@@H]12 (some centres undefined) | -12 | -3 | 6 | 43 | 0 | 2
CCOC(=O)C1CCN(C(=O)c2cc(S(=O)(=O)N3CCOCC3)ccc2C)CC1 | 0 | -5 | nt | -14 | nt | nt
CCn1c(=O)c2cc(C(=O)N(C)c3ccccc3F)sc2c2ccccc21 | -15 | 14 | 69* | 55 | 0 | 6
Cc1ccc(S(=O)(=O)NCCC(=O)Nc2cc(S(=O)(=O)N(C)C)ccc2C)cc1C | -7 | -2 | -11 | -11 | 1 | 2
